Experiments:
[1] = target: peptide-HLA-A*0201 complex (Homo sapiens, UniProt P04439, D140Y/D185E/D98H/E176V/E277Q/G131W/G231S/I119V/I121R/I166T/I218V/L300P/L318F/N151K/N90K/P208A/P217A/Q86G/Q94H/R138H/R169H/T345S); test: BFA decay assay; format: binding; conditions: T2 cells loaded with 100 µM peptide, 37°C, time required for 50% reduction of the MFI value recorded at time 0
[2] = system: T2 cells pulsed with corresponding peptides; test: LDH release cytotoxicity assay of peptide-specific CTLs; format: cell-based, human; conditions: effector to target cell ratio 100:1
Method in brief: (§1)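 Effectors were CTLs from donor PBMCs after three rounds of peptide stimulation over 3 weeks. Targets were plated at 5,000/well at E:T 100:1, spun 250 × g 4 min, then co-cultured 4–6 h at 37°C, 5% CO2, in phenol red-free medium with 5% FBS. Supernatant LDH gave %cytotoxicity = (experimental − effector spontaneous − target spontaneous)/(target maximum − target spontaneous) ×100. Triplicate wells, three repeats.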

[3] = system: MCF-7 cells (HLA-A*0201+, EPS8+); test: as above; format: cell-based, human; conditions: effector to target cell ratio 100:1, CTLs induced with peptide 10 µg/ml
Method in brief: as §1

| Sequence | DC50 [1] [h] | lysis rate of T2 cells loaded with the corresponding peptide ([2]; donor 1) [%] | lysis rate of T2 cells loaded with the corresponding peptide ([2]; donor 2) [%] | average lysis rate of MCF-7 cells ([3]; donor 1) [%] | average lysis rate of MCF-7 cells ([3]; donor 2) [%] |
| --- | --- | --- | --- | --- | --- |
| FLFTPLNMV [Peptide 360] | >8 |  |  |  |  |
| ILDDIEFFI [Peptide 276] | 6 to 8 |  |  |  |  |
| KLLDAKGKV [Peptide 92] |  | 45.41±4.16 | 35.23±1.50 | 51.28±1.54 | 54.22±3.01 |
| QLAESVANV [Peptide 455] | >8 |  |  |  |  |

— publication PMC4463842 (Molecular Medicine Reports, 2015)
